# According to ChEMBL document CHEMBL1132178, “5-Amino-1-(chloromethyl)-1,2-dihydro-3H-benz[e]indoles: relationships between structure and cytotoxicity for analogues bearing different DNA minor groove binding subunits” (J Med Chem, 1999):
# Key:
# CHO-AA8 = experiment: Tested for growth inhibition against AA8 tumor cell line(chinese hamster ovary).; assay type: functional, cell-based, Cricetulus griseus
# How it was run: (§1)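 Log-phase cultures seeded in 96-well plates (200 AA8, 300 UV4 or 50 EMT6 cells/well), drug added after 24 h. Aerobic 4 h exposure at 37 °C under 5% CO2, then washed and regrown 4 days. Cell density read by sulforhodamine B staining. IC50 is the concentration giving 50% growth inhibition versus same-plate controls; mean of 2–5 determinations ± SEM.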
# EMT6 = experiment: Tested for growth inhibition against EMT6 tumor cell line(murine mammary carcinoma).; assay type: functional, cell-based, Mus musculus; how it was run: as §1
# SK-OV-3 = experiment: Tested for growth inhibition against SKOV3 tumor cell line(human ovarian).; assay type: functional, cell-based
# How it was run: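 Log-phase cultures of 600 SKOV3 cells/well in 96-well plates, drug added after 24 h. Aerobic 4 h exposure at 37 °C under 5% CO2, then washed and regrown 5 days. Growth read by sulforhodamine B staining. IC50 is the concentration giving 50% inhibition relative to same-plate controls; average of 2–5 determinations ± SEM.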
# UV4 = experiment: The compound was tested for growth inhibition against UV4 tumor cell line(chinese hamster ovary).; assay type: functional, cell-based, Cricetulus griseus; how it was run: as §1
Structure (SMILES),"IC50 (CHO-AA8; Cricetulus griseus, CHO-AA8) [nM]","IC50 (EMT6; Mus musculus, EMT6) [nM]","IC50 (SK-OV-3; Homo sapiens, SK-OV-3) [nM]","IC50 (UV4; Cricetulus griseus, UV4) [nM]",IC50 (CHO-AA8; cho-aa8) [nM],IC50 (EMT6; emt6) [nM],IC50 (SK-OV-3; sk-ov-3) [nM],IC50 (UV4; uv4) [nM]
CN(C)CCOc1ccc(/C=C/C(=O)N2CC(CCl)c3c2cc(N)c2ccccc32)cc1 (stereo unspecified),1.5,0.63,1.9,0.56,–,–,–,–
Nc1ccc2[nH]c(C(=O)N3CC(CCl)c4c3cc(N)c3ccccc43)cc2c1 (stereo unspecified),2.5,0.83,3,1.1,–,–,–,–
COc1cc2cc(C(=O)N3CC(COS(C)(=O)=O)c4c3cc(N)c3ccccc43)[nH]c2c(OC)c1OC (stereo unspecified),0.48,0.4,1.2,0.46,–,–,–,–
COc1cccc(/C=C/C(=O)N2CC(CCl)c3c2cc(N)c2ccccc32)c1 (stereo unspecified),0.37,0.63,0.68,0.42,–,–,–,–
CC(=O)Nc1cc(C(=O)Nc2cc(C(=O)N3CC(CCl)c4c3cc(N)c3ccccc43)nn2C)nn1C (stereo unspecified),374,212,49,253,–,–,–,–
CC(=O)Nc1cc(/C=C/C(=O)N2CC(CCl)c3c2cc(N)c2ccccc32)n(C)n1 (stereo unspecified),10.7,4.9,13,5.4,–,–,–,–
COc1ccc(/C=C/C(=O)N2CC(CCl)c3c2cc(N)c2ccccc32)cc1 (stereo unspecified),0.09,0.089,0.24,0.058,–,–,–,–
CC(=O)Nc1ccc(/C=C/C(=O)N2CC(CCl)c3c2cc(N)c2ccccc32)cc1 (stereo unspecified),2.6,1.2,2.7,1.4,–,–,–,–
COc1ccc2[nH]c(/C=C/C(=O)N3CC(CCl)c4c3cc(N)c3ccccc43)cc2c1 (stereo unspecified),0.28,0.23,0.48,0.22,–,–,–,–
COc1ccc2[nH]c(C(=O)N3CC(CCl)c4c3cc(N)c3ccccc43)cc2c1 (stereo unspecified),1.3,0.98,1.86,0.84,–,–,–,–
"COc1cc2cc(C(=O)N3CC(CCl)c4c3cc(N)c3ccccc43)[nH]c2c(OC)c1OC (single isomer, unassigned; (-))",–,–,–,–,14,7,7.9,2.7
CCCC(=O)Nc1cc(/C=C/C(=O)N2CC(CCl)c3c2cc(N)c2ccccc32)n(C)c1 (stereo unspecified),31,5.9,22,16,–,–,–,–
COc1cc2cc(C(=O)N3CC(CCl)c4c3cc(N)c3ccccc43)[nH]c2cc1OCCN(C)C (stereo unspecified),3.6,2,5.3,2.1,–,–,–,–
COc1cc(OCCN(C)C)c2[nH]c(C(=O)N3CC(CCl)c4c3cc(N)c3ccccc43)cc2c1 (stereo unspecified),3.7,1.9,4.2,1.9,–,–,–,–
Nc1cc2c(c3ccccc13)C(CCl)CN2C(=O)c1cc2cc(NC(=O)c3cc4ccccc4o3)ccc2[nH]1 (stereo unspecified),2,1.3,3.5,1.5,–,–,–,–
CN(C)CCOc1ccc2[nH]c(C(=O)N3CC(CCl)c4c3cc(N)c3ccccc43)cc2c1 (stereo unspecified),4.1,1.3,7,1.7,–,–,–,–
"COc1cc2cc(C(=O)N3CC(CCl)c4c3cc(N)c3ccccc43)[nH]c2c(OC)c1OC (single isomer, unassigned; (+))",–,–,–,–,0.21,0.13,0.54,0.14
CC(=O)Nc1ccc2[nH]c(C(=O)N3CC(CCl)c4c3cc(N)c3ccccc43)cc2c1 (stereo unspecified),12.5,5.2,17.3,7.6,–,–,–,–
CC(=O)Nc1cccc(/C=C/C(=O)N2CC(CCl)c3c2cc(N)c2ccccc32)c1 (stereo unspecified),2.7,0.86,1.5,1.5,–,–,–,–
